Measurements as given in ChEMBL document CHEMBL3259708, “Thienoquinolines as novel disruptors of the PKCε/RACK2 protein-protein interaction” (J Med Chem, 2014).
Blank lines part the entries; values can stand above or below the compound they belong to. Calls of active or inactive are those of the source. The rule behind the calls is not given here.

How the values were obtained:
[1] = target: T1, Protein kinase C epsilon type (Homo sapiens, UniProt Q02156); assay: (§1) Inhibition of recombinant PKCepsilon (unknown origin)-MBP-tagged RACK2 interaction after 1 hr by ELISA-based assay relative to untreated control
T1 sequence (Q02156 whole entry): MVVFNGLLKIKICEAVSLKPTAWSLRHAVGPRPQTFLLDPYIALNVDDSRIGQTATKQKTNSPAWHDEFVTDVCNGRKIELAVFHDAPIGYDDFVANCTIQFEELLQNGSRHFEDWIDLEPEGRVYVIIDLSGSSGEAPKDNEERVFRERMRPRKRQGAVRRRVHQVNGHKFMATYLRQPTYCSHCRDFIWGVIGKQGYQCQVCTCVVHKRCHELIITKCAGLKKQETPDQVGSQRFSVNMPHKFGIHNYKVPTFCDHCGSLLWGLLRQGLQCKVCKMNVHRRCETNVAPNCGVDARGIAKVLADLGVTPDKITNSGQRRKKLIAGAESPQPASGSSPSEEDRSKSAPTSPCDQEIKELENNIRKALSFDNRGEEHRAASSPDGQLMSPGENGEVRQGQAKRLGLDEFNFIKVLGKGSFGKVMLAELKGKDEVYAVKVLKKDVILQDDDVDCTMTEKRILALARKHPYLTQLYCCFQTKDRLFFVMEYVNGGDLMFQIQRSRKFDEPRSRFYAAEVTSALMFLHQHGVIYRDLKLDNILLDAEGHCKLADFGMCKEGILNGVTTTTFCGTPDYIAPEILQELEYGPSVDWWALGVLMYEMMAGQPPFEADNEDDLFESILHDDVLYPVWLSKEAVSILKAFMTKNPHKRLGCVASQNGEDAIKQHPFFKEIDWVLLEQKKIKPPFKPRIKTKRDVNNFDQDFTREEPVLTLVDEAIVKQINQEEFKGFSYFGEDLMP
How it was run: (§2)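 ELISA: plates coated with 100 ng recombinant PKCε in 20 mM Tris-HCl/100 mM NaCl pH 7.5 overnight at 4 °C, blocked with 3% BSA; PKCε activated 10 min at 30 °C with 60 μg/mL phosphatidylserine and 100 nM TPA; RACK2-MBP preincubated with agent 30 min, then 500 ng added for 1 h binding; anti-RACK2/HRP detection, ABTS at 420 nm; four experiments, quadruplicates, normalized to control; IC50 via CalcuSyn.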

[2] = target: T2, Protein kinase C epsilon type (Homo sapiens) (UniProt Q02156); assay: as §1; design: residual binding, % of control: concentration or dose not given beside the values; conditions: for residual binding, % of control: values are per cent of control; how it was run: as §2
T2 sequence (whole entry): T1 sequence (Q02156 whole entry)

[3] = target: T2, Protein kinase C epsilon type (Homo sapiens); assay: Inhibition of PKCepsilon-induced phosphorylation of MARCKS in human HeLa cells at 50 uM by SDS-PAGE analysis; format: cell-based
How it was run: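 HeLa cells serum-starved 16 h, treated with 50 μM agent for 30 min with 100 nM TPA for the last 10 min; 150 μg lysate protein on SDS 8–16% gels, blotted for MARCKS pSer152/156 with tubulin loading control; densitometry of three independent experiments.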

[4] = target: Protein kinase C alpha type (Homo sapiens) (UniProt P17252); assay: Inhibition of PKCalpha (unknown origin) at 50 uM
[5] = target: Tyrosine-protein kinase BTK (Homo sapiens) (UniProt Q06187); assay: Inhibition of BTK (unknown origin) at 25 uM; values are per cent of control
[6] = target: T3, NUAK family SNF1-like kinase 1 (Homo sapiens) (UniProt O60285); assay: Inhibition of NUAK1 (unknown origin) at 25 uM; values are per cent of control
T3 sequence (whole entry): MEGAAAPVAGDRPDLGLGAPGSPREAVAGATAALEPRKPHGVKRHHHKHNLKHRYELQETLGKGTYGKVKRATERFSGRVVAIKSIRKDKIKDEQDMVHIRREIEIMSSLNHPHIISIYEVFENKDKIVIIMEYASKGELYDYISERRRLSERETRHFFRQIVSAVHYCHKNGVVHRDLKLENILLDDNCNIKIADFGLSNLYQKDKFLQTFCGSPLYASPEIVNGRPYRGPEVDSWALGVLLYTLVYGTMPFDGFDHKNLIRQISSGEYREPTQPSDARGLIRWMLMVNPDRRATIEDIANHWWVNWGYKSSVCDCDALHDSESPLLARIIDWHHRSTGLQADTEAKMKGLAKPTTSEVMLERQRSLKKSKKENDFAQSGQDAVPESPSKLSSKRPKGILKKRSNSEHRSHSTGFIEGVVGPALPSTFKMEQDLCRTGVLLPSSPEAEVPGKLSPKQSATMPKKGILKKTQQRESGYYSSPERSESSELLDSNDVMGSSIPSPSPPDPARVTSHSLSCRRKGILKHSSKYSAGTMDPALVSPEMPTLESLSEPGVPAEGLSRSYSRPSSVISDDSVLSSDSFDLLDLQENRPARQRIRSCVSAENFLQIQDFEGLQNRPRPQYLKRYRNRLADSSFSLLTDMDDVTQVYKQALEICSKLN

[7] = target: Protein kinase C delta type (Homo sapiens) (UniProt Q05655); assay: Inhibition of PKCdelta translocation to cell membrane in human PC3 cells at 25 to 50 uM by densitometric analysis; format: cell-based; conditions: PC-3
How it was run: (§3)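 PC-3 cells starved 16 h, agent 30 min, then 50 nM TPA 5 min; lysed and split into cytosolic and membrane fractions; Western blot for PKCε, PKCε pSer729 or PKCδ, with IGFI-βR (membrane) and GAPDH (cytosol) loading controls; densitometry of four independent experiments, normalized to control, t test.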

[8] = target: T2, Protein kinase C epsilon type (Homo sapiens); assay: Inhibition of recombinant PKCepsilon (unknown origin)-MBP-tagged RACK2 interaction at 25 uM after 1 hr by ELISA-based assay relative to untreated control; values are per cent of control
[9] = target: T2, Protein kinase C epsilon type (Homo sapiens); assay: Inhibition of TPA-induced PKCepsilon translocation to cell membrane in human PC3 cells at 50 uM by immunofluorescence analysis; format: cell-based; conditions: PC-3
How it was run: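 PC-3 cells on poly-L-lysine coverslips treated with agent 30 min then 100 nM TPA 5 min; fixed in 4% paraformaldehyde/4% sucrose, permeabilized, stained for PKCε with fluorescent secondary, imaged by microscopy; three independent experiments.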

[10] = test system: PC-3; assay: Antiproliferative activity against human PC3 cells expressing luciferase gene up to 50 uM; format: cell-based
How it was run: (§4)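 HeLa-HLR and PC-3 cells seeded ~10 000/well; agent added after 4 h at various concentrations for 72 h; growth read by SRB assay; mean ±SD of three independent experiments, triplicate samples each.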

[11] = test system: HeLa; assay: Antiinvasive activity against human HeLa cells expressing doxycycline-inducible PKCepsilon at 25 uM after 24 hrs; format: functional, cell-based
How it was run: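 Invasion of HeLa cells carrying doxycycline-inducible constitutively active PKCε, PKCε expression induced with doxycycline, through reconstituted basement membrane matrix using a commercial invasion kit per manufacturer; mean of three experiments, normalized to control (100%), t test.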

[12] = target: T2, Protein kinase C epsilon type (Homo sapiens); assay: Inhibition of TPA-induced PKCepsilon Ser729 phosphorylation in human PC3 cell membrane at 25 to 50 uM by densitometric analysis; format: cell-based; conditions: PC-3; how it was run: as §3
[13] = test system: HeLa; assay: Antiproliferative activity against human HeLa cells expressing luciferase gene up to 50 uM; format: cell-based; how it was run: as §4
[14] = species: Gallus gallus; assay: Antiangiogenic activity in chicken egg assessed as inhibition of VEGF-induced angiogenesis at 10 ng after 5 days by microscopic analysis; format: functional
How it was run: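 Hen eggs incubated 3 days at 37 °C, opened, incubated 7 more days; VEGF and test agent added on day 10; after 5 further days, vessel formation inspected by microscope.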

[15] = target: Serine/threonine-protein kinase pim-3 (Homo sapiens) (UniProt Q86V86); assay: Inhibition of PIM3 (unknown origin) at 25 uM; values are per cent of control
[16] = target: T1, Protein kinase C epsilon type; assay: (§5) Inhibition of PKCepsilon-induced phosphorylation of Elk1 in human HeLa cells after 4 hrs by luciferase reporter gene assay; format: cell-based
How it was run: (§6)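 PathDetect HeLa-HLR Elk-1 trans-reporting cells (200 000/well, grown 24 h) starved 16 h in 0.5% FBS medium; agent 30 min, 50 nM TPA 5 min, washed, then 4 h in starvation medium with agent; luciferase read on 20 μg lysate protein; mean ±SD of three experiments normalized to control; IC50 by CalcuSyn.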

[17] = target: T2, Protein kinase C epsilon type (Homo sapiens); assay: as §5; format: cell-based; how it was run: as §6
[18] = target: T2, Protein kinase C epsilon type (Homo sapiens); assay: Inhibition of recombinant PKCepsilon (unknown origin)-MBP-tagged RACK2 interaction at 10 uM after 1 hr by ELISA-based assay relative to untreated control; conditions: values are per cent of control; how it was run: as §2
[19] = target: Protein kinase C beta type (Homo sapiens) (UniProt P05771); assay: Inhibition of PKCbeta1 (unknown origin) at 50 uM
[20] = target: Protein kinase C eta type (Homo sapiens) (UniProt P24723); assay: Inhibition of PKCeta (unknown origin) at 50 uM
[21] = test system: HeLa; assay: Antimigratory activity against human HeLa cells expressing doxycycline-inducible PKCepsilon at 25 uM after 24 hrs by scratch migration assay; format: functional, cell-based
How it was run: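 HeLa cells carrying doxycycline-inducible constitutively active PKCε grown to log phase; ~1 mm scratch made in monolayer with pipet tip, washed with PBS, then given 2 μg/mL doxycycline plus 25 μM test agent for 24 h; controls untreated or doxycycline plus DMSO; gap closure viewed by microscope.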

[22] = target: T2, Protein kinase C epsilon type (Homo sapiens); assay: Inhibition of phosphorylated form of PKCepsilon translocation to cell membrane in human PC3 cells at 25 to 50 uM by densitometric analysis; format: cell-based; conditions: PC-3; how it was run: as §3
[23] = target: Protein kinase C beta type (Homo sapiens) (UniProt P05771); assay: Inhibition of recombinant GST-tagged PKCbeta2 (unknown origin)-His-tagged RACK1 interaction after 1 hr by ELISA-based assay relative to untreated control
How it was run: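 ELISA: 200 ng His-tagged RACK1 coated overnight at 4 °C; agent added 30 min at room temperature; 500 ng GST-PKCβII activated with CaCl2, phosphatidylserine and TPA for 10 min, then bound 1 h; detected with anti-GST and HRP secondary, ABTS colour at 420 nm.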

[24] = target: Mitogen-activated protein kinase 3 (Homo sapiens) (UniProt P27361); assay: Inhibition of ERK1 (unknown origin) at 25 uM; values are per cent of control
[25] = target: Ribosomal protein S6 kinase alpha-3 (Homo sapiens) (UniProt P51812); assay: Inhibition of RSK2 (unknown origin) at 25 uM; values are per cent of control
[26] = target: T2, Protein kinase C epsilon type (Homo sapiens); assay: Inhibition of PKCepsilon translocation to cell membrane in human PC3 cells at 25 to 50 uM by densitometric analysis; format: cell-based; conditions: PC-3; how it was run: as §3

Chain of Protein kinase C beta type (Homo sapiens) (P05771 2-671 limits assumed): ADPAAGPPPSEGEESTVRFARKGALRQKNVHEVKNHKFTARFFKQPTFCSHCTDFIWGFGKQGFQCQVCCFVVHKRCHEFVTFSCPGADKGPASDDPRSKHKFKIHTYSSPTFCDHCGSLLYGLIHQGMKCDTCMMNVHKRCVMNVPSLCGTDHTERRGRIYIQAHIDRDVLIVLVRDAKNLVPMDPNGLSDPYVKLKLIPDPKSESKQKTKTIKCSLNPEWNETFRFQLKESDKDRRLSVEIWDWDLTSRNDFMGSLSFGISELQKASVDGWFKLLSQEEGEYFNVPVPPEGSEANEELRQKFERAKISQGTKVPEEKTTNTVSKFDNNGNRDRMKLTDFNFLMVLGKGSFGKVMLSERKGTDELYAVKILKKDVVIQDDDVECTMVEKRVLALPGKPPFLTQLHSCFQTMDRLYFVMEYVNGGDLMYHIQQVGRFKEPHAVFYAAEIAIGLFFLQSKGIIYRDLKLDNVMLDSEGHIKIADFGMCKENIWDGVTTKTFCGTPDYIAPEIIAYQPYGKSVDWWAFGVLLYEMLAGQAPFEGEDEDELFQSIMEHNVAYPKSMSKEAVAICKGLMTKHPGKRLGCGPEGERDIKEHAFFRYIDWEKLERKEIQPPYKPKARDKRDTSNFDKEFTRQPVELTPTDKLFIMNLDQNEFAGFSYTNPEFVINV
Chain of Protein kinase C eta type (Homo sapiens) (P24723 whole entry): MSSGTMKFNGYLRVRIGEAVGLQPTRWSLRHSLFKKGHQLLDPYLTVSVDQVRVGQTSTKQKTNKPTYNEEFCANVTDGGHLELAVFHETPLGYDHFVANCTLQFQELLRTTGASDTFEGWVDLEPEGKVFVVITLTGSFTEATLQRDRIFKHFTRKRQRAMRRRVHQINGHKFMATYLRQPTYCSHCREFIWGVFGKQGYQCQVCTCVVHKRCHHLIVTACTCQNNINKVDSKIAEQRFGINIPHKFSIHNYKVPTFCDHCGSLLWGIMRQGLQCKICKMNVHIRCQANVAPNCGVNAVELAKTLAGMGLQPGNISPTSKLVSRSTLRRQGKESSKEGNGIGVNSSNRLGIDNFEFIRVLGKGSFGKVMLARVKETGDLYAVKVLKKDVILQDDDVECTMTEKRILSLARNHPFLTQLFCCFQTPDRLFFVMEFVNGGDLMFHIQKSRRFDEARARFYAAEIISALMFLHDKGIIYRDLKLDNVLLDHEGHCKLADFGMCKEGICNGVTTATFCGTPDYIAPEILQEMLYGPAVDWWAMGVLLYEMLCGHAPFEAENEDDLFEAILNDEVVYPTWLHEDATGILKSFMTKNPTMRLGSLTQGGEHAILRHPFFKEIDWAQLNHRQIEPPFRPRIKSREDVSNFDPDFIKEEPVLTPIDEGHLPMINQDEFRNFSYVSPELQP
Chain of Ribosomal protein S6 kinase alpha-3 (Homo sapiens) (P51812 whole entry): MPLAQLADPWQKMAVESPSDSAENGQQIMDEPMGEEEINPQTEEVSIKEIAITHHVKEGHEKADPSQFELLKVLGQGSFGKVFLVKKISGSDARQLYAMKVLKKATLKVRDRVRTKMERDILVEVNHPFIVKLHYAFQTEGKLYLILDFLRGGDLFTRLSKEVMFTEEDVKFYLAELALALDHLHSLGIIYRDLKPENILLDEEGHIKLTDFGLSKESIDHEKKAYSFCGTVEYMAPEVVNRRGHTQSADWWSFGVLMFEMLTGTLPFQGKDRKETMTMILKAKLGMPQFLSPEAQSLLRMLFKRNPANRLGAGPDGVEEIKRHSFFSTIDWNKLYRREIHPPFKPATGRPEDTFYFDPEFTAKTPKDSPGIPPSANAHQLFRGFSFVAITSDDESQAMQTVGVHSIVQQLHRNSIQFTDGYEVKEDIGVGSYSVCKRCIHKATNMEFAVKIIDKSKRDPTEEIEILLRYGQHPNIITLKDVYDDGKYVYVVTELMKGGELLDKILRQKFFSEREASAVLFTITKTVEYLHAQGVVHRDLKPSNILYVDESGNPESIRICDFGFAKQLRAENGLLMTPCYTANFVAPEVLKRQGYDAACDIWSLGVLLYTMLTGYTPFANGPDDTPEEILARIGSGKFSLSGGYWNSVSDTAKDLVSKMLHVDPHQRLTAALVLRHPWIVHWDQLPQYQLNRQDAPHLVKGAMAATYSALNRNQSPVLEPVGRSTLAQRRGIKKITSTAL
Chain of Protein kinase C delta type (Homo sapiens) (Q05655 whole entry, looked up): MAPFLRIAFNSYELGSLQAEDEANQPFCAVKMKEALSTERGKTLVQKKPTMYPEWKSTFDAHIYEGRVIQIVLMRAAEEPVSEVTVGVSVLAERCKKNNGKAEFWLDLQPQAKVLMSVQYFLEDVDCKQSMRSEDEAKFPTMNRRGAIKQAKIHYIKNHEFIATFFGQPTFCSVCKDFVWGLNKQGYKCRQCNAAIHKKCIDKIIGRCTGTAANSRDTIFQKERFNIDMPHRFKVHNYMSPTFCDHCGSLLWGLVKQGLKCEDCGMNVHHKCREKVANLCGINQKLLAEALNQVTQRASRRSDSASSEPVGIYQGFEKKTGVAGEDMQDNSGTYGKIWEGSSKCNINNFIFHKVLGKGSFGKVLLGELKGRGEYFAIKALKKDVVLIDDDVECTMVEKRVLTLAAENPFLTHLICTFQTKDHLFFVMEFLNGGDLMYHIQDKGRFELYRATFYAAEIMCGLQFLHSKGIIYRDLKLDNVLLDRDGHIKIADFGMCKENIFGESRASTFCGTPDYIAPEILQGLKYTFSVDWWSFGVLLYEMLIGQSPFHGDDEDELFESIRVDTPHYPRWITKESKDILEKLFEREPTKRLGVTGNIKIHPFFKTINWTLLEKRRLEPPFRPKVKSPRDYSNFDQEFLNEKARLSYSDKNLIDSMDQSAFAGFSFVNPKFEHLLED
Chain of Tyrosine-protein kinase BTK (Homo sapiens) (Q06187 whole entry): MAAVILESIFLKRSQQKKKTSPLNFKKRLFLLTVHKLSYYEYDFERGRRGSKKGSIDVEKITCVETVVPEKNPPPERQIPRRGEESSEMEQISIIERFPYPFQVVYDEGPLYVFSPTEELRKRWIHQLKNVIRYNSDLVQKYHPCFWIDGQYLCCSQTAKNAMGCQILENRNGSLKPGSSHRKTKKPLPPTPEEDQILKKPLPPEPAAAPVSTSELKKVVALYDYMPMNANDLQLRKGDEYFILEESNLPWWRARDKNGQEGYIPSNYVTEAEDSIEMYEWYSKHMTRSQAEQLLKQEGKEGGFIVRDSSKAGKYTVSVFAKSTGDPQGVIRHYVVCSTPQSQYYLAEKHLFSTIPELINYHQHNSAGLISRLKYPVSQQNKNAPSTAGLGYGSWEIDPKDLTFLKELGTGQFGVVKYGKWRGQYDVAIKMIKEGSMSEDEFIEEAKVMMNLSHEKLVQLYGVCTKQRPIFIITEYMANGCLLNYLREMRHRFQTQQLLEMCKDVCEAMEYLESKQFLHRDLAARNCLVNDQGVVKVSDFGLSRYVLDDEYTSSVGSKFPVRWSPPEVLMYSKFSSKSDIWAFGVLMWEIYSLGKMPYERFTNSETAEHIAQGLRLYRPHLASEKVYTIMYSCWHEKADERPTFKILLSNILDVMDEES
Chain of Mitogen-activated protein kinase 3 (Homo sapiens) (P27361 whole entry): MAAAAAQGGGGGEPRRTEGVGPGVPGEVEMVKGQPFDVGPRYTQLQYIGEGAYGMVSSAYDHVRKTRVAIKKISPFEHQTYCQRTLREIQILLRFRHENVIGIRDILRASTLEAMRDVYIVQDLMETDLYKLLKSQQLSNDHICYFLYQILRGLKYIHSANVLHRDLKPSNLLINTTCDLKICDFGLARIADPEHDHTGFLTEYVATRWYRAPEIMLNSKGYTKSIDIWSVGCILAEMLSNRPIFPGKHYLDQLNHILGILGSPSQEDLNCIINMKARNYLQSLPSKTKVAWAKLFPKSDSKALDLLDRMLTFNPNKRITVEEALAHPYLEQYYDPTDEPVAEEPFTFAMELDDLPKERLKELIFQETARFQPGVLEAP

IC50 [1]: 25.5 µM
residual binding, % of control [2]: 37.7%
Compound: CCOc1ccc2nc(NC(=O)c3sc4nc5cc(OC)ccc5cc4c3N)sc2c1

residual binding, % of control [2]: 60.8%
Compound: COc1ccc2cc3c(N)c(C(=O)Nc4c(C)cccc4C)sc3nc2c1

residual binding, % of control [2]: 48.3%
Compound: CO/N=C(\C)c1cccc(NC(=O)c2sc3nc4cc5c(cc4cc3c2N)OCCO5)c1

residual binding, % of control [2]: 57.6%
Compound: Nc1c(C(=O)Nc2cccc(Cl)c2Cl)sc2nc3cc4c(cc3cc12)OCCO4

residual binding, % of control [2]: 29.6%
Compound: CCOC(=O)c1cccc(NC(=O)c2sc3nc4ccc(OC)cc4cc3c2N)c1

residual binding, % of control [2]: 102%
Compound: CC(O)c1cccc(NC(=O)C2Sc3nc4cc5c(cc4cc3C2N)OCCO5)c1 (configuration not stated)

residual binding, % of control [2]: 64.9%
Compound: CC(=O)c1cccc(NC(=O)c2cc3cc4cc5c(cc4nc3s2)OCCO5)c1

residual binding, % of control [2]: 22.8%
Compound: CC(=O)c1ccc(NC(=O)c2sc3nc4cc5c(cc4cc3c2N)OCCO5)cc1

inhibition [3]: Active
inhibition [4]: 80%
residual activity [5]: 42%
residual activity [6]: 49%
inhibition [7]: inactive
residual activity [8]: 13.3%
inhibition [9]: Active
inhibition [12]: inactive
residual activity [15]: 46%
IC50 [16]: 11.2 µM
inhibition [17]: Dose-dependent effect
residual binding, % of control [18]: 23.6%
inhibition [19]: 80%
inhibition [20]: 80%
inhibition [22]: Active
inhibition [23]: inactive
residual activity [24]: 55%
residual activity [25]: 27%
IC50 [1]: 5.9 µM
inhibition [2]: Dose-dependent effect
inhibition [26]: Active
Compound: CC(=O)c1cccc(NC(=O)c2sc3nc4cc5c(cc4cc3c2N)OCCO5)c1
Activity [10]: Non-toxic
inhibition [11]: Active
Activity [13]: Non-toxic
inhibition [14]: Active
inhibition [21]: Active

residual binding, % of control [2]: 32.9%
Compound: COc1ccc2nc3sc(C(=O)Nc4ccc(N5CCOCC5)cc4)c(N)c3cc2c1

IC50 [1]: 1.02 µM
Compound: H-EAVSLKPT-OH
